ChEMBL document CHEMBL1817567, “Design of benzimidazole- and benzoxazole-2-thione derivatives as inhibitors of bacterial hyaluronan lyase” (Eur J Med Chem, 2011)
≈ marks a conversion by molar mass, not a printed value. Calls of active or inactive are those of the source. No cut-off for these calls is given here.

Assays:
[1] = Inhibition of Streptococcus agalactiae 4755 hyaluronidase at pH 7.4
Method in brief: (§1)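 Same turbidimetric hyaluronan-lyase assay at pH 7.4 (citrate–phosphate/NaCl): SagHyal4755 2.9 ng, hyaluronan (2 mg/ml stock), BSA, 3.8% DMSO final, 3 h at 37 °C. CTAB (2.5%, in 0.5 M NaOH) precipitation, 20 min at 25 °C, A600. Activity scaled between no-inhibitor and no-enzyme samples.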

[2] = Inhibition of Streptococcus agalactiae 4755 hyaluronidase at pH 7.4 after 3 hrs by turbidimetric analysis; method in brief: as §1
[3] = target: T1, Hyaluronidase (Bos taurus) (UniProt Q8SQG8+Q5E985); assay: Inhibition of bovine testes hyaluronidase at 200 uM after 30 mins at pH 5 by turbidimetric analysis; assay type: protein assay
[4] = target: T1, Hyaluronidase (Bos taurus); assay: Inhibition of bovine testes hyaluronidase at 380 uM after 30 mins at pH 5 by turbidimetric analysis; assay type: protein assay
[5] = target: T1, Hyaluronidase (Bos taurus); assay: Inhibition of bovine testes hyaluronidase at 49 uM after 30 mins at pH 5 by turbidimetric analysis; assay type: protein assay
[6] = target: T1, Hyaluronidase (Bos taurus); assay: Inhibition of bovine testes hyaluronidase at 4200 uM after 30 mins at pH 5 by turbidimetric analysis; assay type: protein assay
[7] = target: T1, Hyaluronidase (Bos taurus); assay: Inhibition of bovine testes hyaluronidase at 460 uM after 30 mins at pH 5 by turbidimetric analysis; assay type: protein assay
[8] = target: T1, Hyaluronidase (Bos taurus); assay: Inhibition of bovine testes hyaluronidase at 180 uM after 30 mins at pH 5 by turbidimetric analysis; assay type: protein assay
[9] = target: T1, Hyaluronidase (Bos taurus); assay: Inhibition of bovine testes hyaluronidase at 190 uM after 30 mins at pH 5 by turbidimetric analysis; assay type: protein assay
[10] = target: T1, Hyaluronidase (Bos taurus); assay: Inhibition of bovine testes hyaluronidase at 170 uM after 30 mins at pH 5 by turbidimetric analysis; assay type: protein assay
[11] = target: T1, Hyaluronidase (Bos taurus); assay: Inhibition of bovine testes hyaluronidase at 100 uM after 30 mins at pH 5 by turbidimetric analysis; assay type: protein assay
[12] = target: T1, Hyaluronidase (Bos taurus); assay: Inhibition of bovine testes hyaluronidase at 400 uM after 30 mins at pH 5 by turbidimetric analysis; assay type: protein assay
[13] = target: T1, Hyaluronidase (Bos taurus); assay: Inhibition of bovine testes hyaluronidase at 3800 uM after 30 mins at pH 5 by turbidimetric analysis; assay type: protein assay
[14] = target: T1, Hyaluronidase (Bos taurus); assay: Inhibition of bovine testes hyaluronidase at 130 uM after 30 mins at pH 5 by turbidimetric analysis; assay type: protein assay
[15] = target: T1, Hyaluronidase (Bos taurus); assay: Inhibition of bovine testes hyaluronidase at 63 uM after 30 mins at pH 5 by turbidimetric analysis; assay type: protein assay
[16] = target: T1, Hyaluronidase (Bos taurus); assay: Inhibition of bovine testes hyaluronidase at 80 uM after 30 mins at pH 5 by turbidimetric analysis; assay type: protein assay
[17] = target: T1, Hyaluronidase (Bos taurus); assay: Inhibition of bovine testes hyaluronidase at 2000 uM after 30 mins at pH 5 by turbidimetric analysis; assay type: protein assay
[18] = target: T1, Hyaluronidase (Bos taurus); assay: Inhibition of bovine testes hyaluronidase at 150 uM after 30 mins at pH 5 by turbidimetric analysis; assay type: protein assay
[19] = Inhibition of Streptococcus agalactiae 4755 hyaluronidase at pH 5.0 after 30 mins by turbidimetric analysis
Method in brief: (§2)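 SagHyal4755 (2.9 ng) with BSA and hyaluronan (2 mg/ml stock) in citrate–phosphate/NaCl buffer pH 5.0, 3.8% DMSO final, 30 min at 37 °C. Stopped by alkaline 2.5% CTAB, then 20 min at 25 °C. Residual-substrate turbidity read at 600 nm; no-inhibitor sample = 100%, no-enzyme sample = 0% activity. Enzyme-free compound controls were run.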

[20] = Aqueous solubility of the compound in water; assay type: physicochemical
Method in brief: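 Turbidity at 600 nm of test compound in DMSO added to citrate–phosphate buffer (pH 5 and pH 7.4), water and BSA (0.2 mg/ml stock), at various concentrations, read against a water reference. Enzyme testing used only concentrations showing no turbidity.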

Streptococcus agalactiae = assay: Inhibition of Streptococcus agalactiae 4755 hyaluronidase at 100 uM after 30 mins at pH 5.0 by turbidimetric analysis; method in brief: as §2

| Structure (SMILES) | IC50 [1] [µM] | IC50 [2] [µM] | inhibition [3] | inhibition [4] | inhibition [5] | inhibition [6] | inhibition [7] | inhibition [8] | inhibition [9] | inhibition [10] | inhibition [11] | inhibition [12] | inhibition [13] | inhibition [14] | inhibition [15] | inhibition [16] | inhibition [17] | inhibition [18] | IC50 [19] [µM] | also measured |
| --- | --- | --- | --- | --- | --- | --- | --- | --- | --- | --- | --- | --- | --- | --- | --- | --- | --- | --- | --- | --- |
| Cc1c(-c2ccc(O)cc2)n(C)c2ccc(O)cc12 | 220 |  |  |  |  |  |  |  |  |  |  |  |  |  |  |  |  |  |  |  |
| O=C(CCC1CCCCC1)n1c(=S)oc2ccccc21 |  | 20 | inactive | inactive | inactive | inactive | inactive | inactive | inactive | inactive | inactive | inactive | inactive | inactive | inactive | inactive | inactive | inactive | 227 |  |
| Sc1nc2ccccc2[nH]1 [2-MERCAPTOBENZIMIDAZOLE] |  | 1860 | inactive | inactive | inactive | inactive | inactive | inactive | inactive | inactive | inactive | inactive | inactive | inactive | inactive | inactive | inactive | inactive | 1150 |  |
| O=C1O[C@H]([C@@H](O)CO)C(O)=C1O [ASCORBIC ACID] |  |  | inactive | inactive | inactive | inactive | inactive | inactive | inactive | inactive | inactive | inactive | inactive | inactive | inactive | inactive | inactive | inactive | 6100 |  |
| CCCCCCCCCC(=O)n1c(=S)oc2ccccc21 |  | 25 | inactive | inactive | inactive | inactive | inactive | inactive | inactive | inactive | inactive | inactive | inactive | inactive | inactive | inactive | inactive | inactive |  | solubility [20]: 100 µM (≈ 30.5 µg/mL); inhibition (Streptococcus agalactiae): 41% |
| Cc1c(-c2ccc(O)cc2)[nH]c2ccc(O)cc12 | 280 |  |  |  |  |  |  |  |  |  |  |  |  |  |  |  |  |  |  |  |
| CC(=O)n1c(=S)n(C(C)=O)c2ccccc21 | 5 | 5 | inactive | inactive | inactive | inactive | inactive | inactive | inactive | inactive | inactive | inactive | inactive | inactive | inactive | inactive | inactive | inactive | 160 |  |
| O=C(Cc1ccccc1)n1c(=S)oc2ccccc21 |  | 69 | inactive | inactive | inactive | inactive | inactive | inactive | inactive | inactive | inactive | inactive | inactive | inactive | inactive | inactive | inactive | inactive | 260 |  |
| O=C(CCc1ccccc1)n1c(=S)oc2ccccc21 |  | 24 | inactive | inactive | inactive | inactive | inactive | inactive | inactive | inactive | inactive | inactive | inactive | inactive | inactive | inactive | inactive | inactive | 15 |  |
| CCCCCn1c(-c2ccc(O)cc2)c(C)c2cc(O)ccc21 | 36 |  |  |  |  |  |  |  |  |  |  |  |  |  |  |  |  |  |  |  |
| CCC(=O)n1c(=S)oc2ccccc21 |  | 48 | inactive | inactive | inactive | inactive | inactive | inactive | inactive | inactive | inactive | inactive | inactive | inactive | inactive | inactive | inactive | inactive | 128 |  |
| CCCn1c(-c2ccc(O)cc2)c(C)c2cc(O)ccc21 | 160 |  |  |  |  |  |  |  |  |  |  |  |  |  |  |  |  |  |  |  |
| O=C(CCc1ccccc1)n1c(=S)[nH]c2ccccc21 |  | 29 | inactive | inactive | inactive | inactive | inactive | inactive | inactive | inactive | inactive | inactive | inactive | inactive | inactive | inactive | inactive | inactive |  | solubility [20]: 100 µM (≈ 28.2 µg/mL); inhibition (Streptococcus agalactiae): 5% |
| O=C(COc1ccccc1)n1c(=S)oc2ccccc21 |  | 62 | inactive | inactive | inactive | inactive | inactive | inactive | inactive | inactive | inactive | inactive | inactive | inactive | inactive | inactive | inactive | inactive | 213 |  |
| CCCCCCCn1c(-c2ccc(O)cc2)c(C)c2cc(O)ccc21 | 12 |  |  |  |  |  |  |  |  |  |  |  |  |  |  |  |  |  |  |  |
| O=C(OCc1ccccc1)n1c(=S)oc2ccccc21 |  | 556 | inactive | inactive | inactive | inactive | inactive | inactive | inactive | inactive | inactive | inactive | inactive | inactive | inactive | inactive | inactive | inactive |  | solubility [20]: 100 µM (≈ 28.5 µg/mL); inhibition (Streptococcus agalactiae): inactive |
| CC(=O)n1c(=S)oc2ccccc21 |  | 42 | inactive | inactive | inactive | inactive | inactive | inactive | inactive | inactive | inactive | inactive | inactive | inactive | inactive | inactive | inactive | inactive | 125 |  |
